Molecular target: not listed separately
Test: PEC50 for functional potassium channel opening activity in isolated bladder strips

EC50 | SMILES
339 nM | OC1=C2C(=Nc3ccnn3C2c2ccc(F)c(Br)c2)CCC1 (configuration not stated)
1000 nM | CC1(C)CCC2Nc3ccnn3C(c3ccc(F)c(Br)c3)C2C1=O (configuration not stated)

Molecular target: Sulfonylurea receptors; K-ATP channels
Test: Potassium channel opening activity determined in cultured guinea pig urinary bladder cells
Format: functional, cell-based, Cavia porcellus
Outline: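 Membrane potential change read as DiBAC dye fluorescence in a 96-well cell-based kinetic FLIPR assay. Fluorescence changes were compared with the response to the KCO P1075, and each compound's maximal response was expressed as % of the P1075 response.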

SMILES | EC50
CC1(C)CC(=O)C2C(C1)Nc1ccnn1C2c1ccc(F)c(Br)c1 (configuration not stated) | 9700 nM
N#Cc1cccc(C2C3=C(CCCC3=O)NC3=C2C(=O)CCC3)c1 | 3800 nM
OC1=C2C(=Nc3n[nH]cc3C2c2ccc(F)c(Br)c2)CCC1 (configuration not stated) | > 10000 nM
OC1=C2C(=Nc3ccnn3C2c2ccc(F)cc2)CCC1 (configuration not stated) | 7800 nM
N#Cc1cccc(C2C3=C(O)CCCC3=Nc3ccnn32)c1 (configuration not stated) | 2860 nM
CC(C)(C)c1cc2n(n1)C(c1ccc(F)c(Br)c1)C1=C(O)CCCC1=N2 (configuration not stated) | 12000 nM
OC1=C2C(=Nc3nnnn3C2c2ccc(F)c(Br)c2)CCC1 (configuration not stated) | > 10000 nM
Cc1cccc(C2C3=C(O)CCCC3=Nc3ccnn32)c1 (configuration not stated) | > 10000 nM
OC1=C2C(=Nc3ncnn3C2c2ccc(F)c(Br)c2)CCC1 (configuration not stated) | > 10000 nM
OC1=C2C(=Nc3c(-c4cccc(F)c4)cnn3C2c2ccc(Cl)c(Cl)c2)CCC1 (configuration not stated) | 3200 nM
OC1=C2C(=Nc3c(-c4ccco4)cnn3C2c2ccc(Cl)c(Cl)c2)CCC1 (configuration not stated) | 12000 nM

The next compounds have a lower EC50 than those just listed; values first:

EC50 | SMILES
1700 nM | OC1=C2C(=Nc3ccnn3C2c2cccc(OC(F)(F)F)c2)CCC1 (configuration not stated)
1100 nM | OC1=C2C(=Nc3ccnn3C2c2cccc(Cl)c2)CCC1 (configuration not stated)
910 nM | O=S1(=O)CCCC2Nc3ccnn3C(c3ccc(F)c(Br)c3)C21 (configuration not stated)
550 nM | OC1=C2C(=Nc3ccnn3C2c2cccc(Br)c2)CCC1 (configuration not stated)
394 nM | OC1=C2C(=Nc3c(Br)cnn3C2c2ccc(F)c(Br)c2)CCC1 (configuration not stated)
310 nM | O=[N+]([O-])c1cc(C2C3=C(O)CCCC3=Nc3ccnn32)ccc1Cl (configuration not stated)
290 nM | OC1=C2C(=Nc3ccnn3C2c2ccc(F)c(C(F)(F)F)c2)CCC1 (configuration not stated)
256 nM | OC1=C2C(=Nc3ccnn3C2c2ccc(F)c(Cl)c2)CCC1 (configuration not stated)
187 nM | OC1=C2C(=Nc3ccnn3C2c2ccc(Cl)c(C(F)(F)F)c2)CCC1 (configuration not stated)
130 nM | OC1=C2C(=Nc3ccnn3C2c2ccc(Cl)c(Cl)c2)CCC1 (configuration not stated)
40 nM | O=C1CSCC2Nc3ccnn3C(c3ccc(F)c(Br)c3)C12 (configuration not stated)
35 nM | CC1(C)CCC2Nc3ccnn3C(c3ccc(F)c(Br)c3)C2C1=O (configuration not stated)
30 nM | OC1=C2C(=Nc3ccnn3C2c2ccc(F)c(Br)c2)CCC1 (configuration not stated)
30 nM | OC1=C2C(=Nc3ccnn3C2c2ccc(Br)c(F)c2)CCC1 (configuration not stated)

Reference: ChEMBL document CHEMBL1135128, “Structure-Activity studies for a novel series of tricyclic dihydropyrimidines as K(ATP) channel openers (KCOs)” (Bioorg Med Chem Lett, 2002)
